The subject of data set [1] is Medulloblastoma cell. As to the kind of experiment: Antiproliferative activity in human medulloblastoma cell assessed as decrease in BrdU+ cells at 1 uM after 48 hrs by immunocytochemistry analysis relative to vehicle control. The format is functional, cell-based. A digest of the protocol: (§1)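 Cultured MB cells were exposed to inhibitor at 1 μM for 48 h, with DMSO as the vehicle control. Cells were pulsed with BrdU for 2 h, then immunostained for BrdU (proliferation) or p27/Kip1 (differentiation), with DAPI nuclear counterstain. Read-out was the percentage of positive cells.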

The subject of data set [2] is Medulloblastoma cell. As to the kind of experiment: Induction of cell differentiation activity in human medulloblastoma cell assessed as increase in p27/Kip1+ cells at 1 uM after 48 hrs by immunocytochemistry analysis. It is filed as functional, cell-based. A digest of the protocol: as §1
Data set [3] concerns Medulloblastoma cell. As to the kind of experiment: Upregulation in NeuroD1 protein expression in human medulloblastoma cell by Western blot analysis. It is filed as functional, cell-based.
In data set [4] the test system is Medulloblastoma cell. As to the kind of experiment: Antiproliferative activity in Ptch1-deficient mouse medulloblastoma cell after 48 hrs by CCK-8 assay. The format is functional, cell-based. A digest of the protocol: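 MB cells from tumors of 30-week-old Ptch1+/− mice, dissociated by papain digestion and purified on a 35%/65% Percoll gradient. Cells were treated with a range of inhibitor concentrations for 48 h and viability was read by CCK8 assay. IC50 was taken as the concentration giving 50% inhibition of viability.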
(In general: Tetrazolium assays rely on reduction of a dye to a coloured formazan, in cell work by metabolically active cells.)

The test system of data set [5] is Cerebellar granule neurone. As to the kind of experiment: Antiproliferative activity in wild-type mouse SmoA1-expressing cerebellar granule neurone cells at P7 at 2 uM for 48h by immunocytochemistry analysis. It is filed as functional, cell-based. A digest of the protocol: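 Cerebellar granule neuron precursors from wild-type pups were infected with SmoA1-GFP lentivirus. 48 h after infection they were treated with inhibitor at 2 μM for 48 h, with DMSO as control. Proliferation was scored as the percentage of EdU+ cells among infected cells by immunostaining.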

Data set [6] relates to Medulloblastoma cell. As to the kind of experiment: Antitumor activity in human medulloblastoma cells xenografted in CB17/SCID mouse at 100 mg/kg po, administered once a day. The format is functional, organism-based. On the technique in general: Xenograft models place foreign cells or tissue in a host animal.
In data set [7] the test system is Medulloblastoma cell. The data set is described as follows: Antitumor activity in human medulloblastoma cells xenografted in CB17/SCID mouse at 50 mg/kg po, administered once a day. The format is functional, organism-based.
Data set [8] in a line: Toxicity in CB17/SCID mouse xenografted with human medulloblastoma cells asessed as body weight loss at 100 mg/kg po, administered once a day. It is filed as organism-based. To be noted: in vivo.
A short description of data set [9]: Toxicity in CB17/SCID mouse xenografted with human medulloblastoma cells asessed as body weight loss at 50 mg/kg po, administered once a day. The following applies: in vivo. It is filed as organism-based.
In data set [10] the test system is Medulloblastoma cell. As to the kind of experiment: Antitumor activity in human medulloblastoma cells xenografted in CB17/SCID mouse assessed as decrease in Ki67+ cells at 100 mg/kg po, administered once a day by immunocytochemistry analysis. The format is functional, organism-based.
The test system of data set [11] is Medulloblastoma cell. The data set is described as follows: Antitumor activity in human medulloblastoma cells xenografted in CB17/SCID mouse assessed as decrease in Ki67+ cells at 50 mg/kg po, administered once a day by immunocytochemistry analysis. The format is functional, organism-based.
Data set [12] relates to Medulloblastoma cell. The data set is described as follows: Induction of cell differentiation activity in human medulloblastoma cells xenografted in CB17/SCID mouse assessed as increase in NeuN expression at 100 mg/kg po, administered once a day by immunocytochemistry analysis. The format is functional, organism-based.
Data set [13] concerns Medulloblastoma cell. The data set is described as follows: Induction of cell differentiation activity in human medulloblastoma cells xenografted in CB17/SCID mouse assessed as increase in NeuN expression at 50 mg/kg po, administered once a day by immunocytochemistry analysis. The format is functional, organism-based.
Data set [14] has as its system Medulloblastoma cell. The data set is described as follows: Increase of apoptosis in human medulloblastoma cells xenografted in CB17/SCID mouse assessed as cleaved caspase-3 expression at 100 mg/kg po, administered once a day by immunocytochemistry analysis. The format is functional, organism-based.
Data set [15] has as its system Medulloblastoma cell. The data set is described as follows: Increase of apoptosis in human medulloblastoma cells xenografted in CB17/SCID mouse assessed as cleaved caspase-3 expression at 50 mg/kg po, administered once a day by immunocytochemistry analysis. It is filed as functional, organism-based.
Data set [16] relates to Medulloblastoma cell. The data set is described as follows: Antitumor activity in human medulloblastoma cells xenografted in CB17/SCID mouse assessed as increase in NeuroD1 expression at 100 mg/kg po, administered once a day by Western blot analysis. It is filed as functional, organism-based.
A further data set relates to Mus musculus. The data set is described as follows: Antitumor activity in human medulloblastoma cells xenografted in CB17/SCID mouse assessed as increase in NeuroD1 expression at 50 mg/kg po, administered once a day by Western blot analysis. The format is functional, organism-based.

Activity calls are given as the source filed them. The rule behind the calls is not given here.

As for `CCCc1cc(C)[nH]c(=O)c1CNC(=O)c1cc(-c2ccc(N3CCN(C(C)C)CC3)nc2)cc2c1cnn2C(C)C`, the result (in the data set with Medulloblastoma cell [1]; with Medulloblastoma cell [2]; in the data set with Medulloblastoma cell [3]; in data set [5]; in the data set with Medulloblastoma cell [6]; in the data set with Medulloblastoma cell [7]) was Active. The result in the data set on Medulloblastoma cell [10], with Medulloblastoma cell [11], with Medulloblastoma cell [12], in the data set with Medulloblastoma cell [13], in the data set with Medulloblastoma cell [14] and in the data set with Medulloblastoma cell [15] was Active. In addition, the outcome in the data set on Medulloblastoma cell [16] and with Mus musculus was Active. For the same compound, in the data set with Medulloblastoma cell [4], the IC50 (usually the concentration needed to halve the response being measured) was 2.08 µM. Further, the Activity result in data set [8] and in data set [9] was “Non-Toxic” throughout.

Consider `CC[C@H](C)n1cc(C)c2c(C(=O)NCc3c(C)cc(C)[nH]c3=O)cc(-c3ccc(N4CCNCC4)nc3)cc21` [GSK2816126], for which the result (in the data set on Medulloblastoma cell [1]; in the data set with Medulloblastoma cell [2]; with Medulloblastoma cell [3]; in [5]; with Medulloblastoma cell [6]; in the data set on Medulloblastoma cell [7]) was Active. The result in the data set with Medulloblastoma cell [10], with Medulloblastoma cell [11], in the data set with Medulloblastoma cell [12], in the data set with Medulloblastoma cell [13], with Medulloblastoma cell [14] and with Medulloblastoma cell [15] was Active. Also, the result with Medulloblastoma cell [16] and in the data set with Mus musculus was Active. Also, the half-inhibitory concentration (IC50) in the data set with Medulloblastoma cell [4] was 4.64 µM. The Activity entry in data set [8] and in data set [9] was “Non-Toxic” throughout.

For the compound `CCN(c1cc(-c2ccc(CN3CCOCC3)cc2)cc(C(=O)NCc2c(C)cc(C)[nH]c2=O)c1C)C1CCOCC1` [TAZEMETOSTAT], the outcome (in the data set on Medulloblastoma cell [1]; in the data set on Medulloblastoma cell [2]; in the data set with Medulloblastoma cell [3]; in data set [5]; in the data set on Medulloblastoma cell [6]; in the data set on Medulloblastoma cell [7]) was Active. In addition, the result in the data set with Medulloblastoma cell [10], in the data set with Medulloblastoma cell [11], in the data set with Medulloblastoma cell [12], in the data set with Medulloblastoma cell [13], in the data set on Medulloblastoma cell [14] and with Medulloblastoma cell [15] was Active. The result with Medulloblastoma cell [16] and with Mus musculus was Active. In the data set with Medulloblastoma cell [4], this compound had a 50% inhibitory concentration (IC50) of 8.74 µM. Also, the Activity entry in data set [8] and in data set [9] was “Non-Toxic” in each case.

These data come from ChEMBL document CHEMBL5712092, “NeuroD1 Dictates Tumor Cell Differentiation in Medulloblastoma” (Cell Rep, 2020).
